Data taken from ChEMBL document CHEMBL1124284, “Design of novel inhibitors of aminopeptidases. Synthesis of peptide-derived diamino thiols and sulfur replacement analogues of bestatin” (J Med Chem, 1988).

Test: Inhibition of partially purified soluble aminopeptidase from rat brain
Conditions: read-out: I50
Method in brief: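 Enzyme from whole fresh Sprague-Dawley rat brain: homogenized in ice-cold 50 mM Tris-HCl pH 7.4 with 1 mM DTT and 0.01 mM ZnCl2, soluble supernatant taken after 80000g spin, 40–70% ammonium sulfate cut, dialyzed. About 30 μg protein started the reaction with leucine p-nitroanilide (final 100 μM), up to 1 h at 37 °C or room temperature. Released p-nitroaniline read at 550 nm.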
With `CC(C)C[C@@H](NC(=O)[C@H](Cc1ccccc1)NCC(S)[C@@H](N)CC(C)C)C(=O)O` (stereo partly drawn) the IC50 was 4 nM. Work on `CC(C)C[C@@H](NC(=O)[C@H](Cc1ccccc1)NCC(S)[C@@H](N)Cc1ccccc1)C(=O)O` (stereo partly drawn) yielded an IC50 of 1 nM. `CC(C)C[C@@H](NC(=O)[C@H](Cc1ccccc1)NCC(O)[C@@H](N)Cc1ccccc1)C(=O)O` (stereo partly drawn) showed an IC50 of 580 nM. In the case of `CC(C)C[C@H](NCC(S)[C@@H](N)CC(C)C)C(N)=O` (stereo partly drawn), the IC50 is reported as 34 nM. `N[C@H](CS)Cc1ccccc1` showed an IC50 of 39 nM. In the case of `CC(C)C[C@@H](NC(=O)[C@H](Cc1ccccc1)NCCS)C(=O)O`, the IC50 is reported as 240000 nM. Work on `CC(C)C[C@H](N)CS` yielded an IC50 of 10 nM. For `CC(C)C[C@H](NCC(S)[C@@H](N)Cc1ccccc1)C(N)=O` (stereo partly drawn), the IC50 was 33 nM. With `CC(C)C[C@H](NC(=O)C(S)[C@@H](N)Cc1ccccc1)C(=O)O` (stereo partly drawn) the IC50 was 1600 nM. Compound `N[C@@H](CS)Cc1ccccc1` has an IC50 of 6900 nM. Work on `CC(C)CCNCC(S)[C@@H](N)Cc1ccccc1` (stereo in doubt; 53) yielded an IC50 of 300 nM. Compound `CC(C)CCNCC(S)[C@@H](N)Cc1ccccc1` (stereo in doubt; 54) has an IC50 of 20 nM. `CC(C)CCNCC(S)[C@@H](N)CC(C)C` (stereo in doubt; 55) gave an IC50 of 81 nM. `CC(C)CCNCC(S)[C@@H](N)CC(C)C` (stereo in doubt; 56) gave an IC50 of 29 nM. Compound `CC(C)CCNCC(S)[C@H](N)Cc1ccccc1` (stereo in doubt; 57) has an IC50 of 3100 nM. With `CC(C)CCNCC(S)[C@H](N)Cc1ccccc1` (stereo in doubt; 58) the IC50 was 600 nM. `CC(C)CCNCC(S)[C@H](N)CC(C)C` (stereo in doubt; 59) gave an IC50 of 7500 nM. For `CC(C)CCNCC(S)[C@H](N)CC(C)C` (stereo in doubt; 60), the IC50 was 2500 nM. For `CC(C)C[C@H](NCC(S)[C@@H](N)Cc1ccccc1)C(=O)O` (stereo in doubt; 70), the IC50 was 4400 nM. `CC(C)C[C@H](NCC(S)[C@@H](N)Cc1ccccc1)C(=O)O` (stereo in doubt; 71) showed an IC50 of 220 nM. `CC(C)C[C@H](NC(=O)C(S)[C@H](N)Cc1ccccc1)C(=O)O` (stereo in doubt; 78) showed an IC50 of 10000 nM. In the case of `CC(C)C[C@H](NC(=O)C(S)[C@H](N)Cc1ccccc1)C(=O)O` (stereo in doubt; 79), the IC50 is reported as 220 nM. With `CC(C)C[C@H](NC(=O)[C@@H](O)[C@H](N)Cc1ccccc1)C(=O)O` [UBENIMEX] the IC50 was 170 nM.
